# Sampled rows, rich in hits. Any-hit rate of the full collection: about 1.9%.
# ARFGAP1 inh: rat ARFGAP1 inhibition; Q62848; Arfgap1-stimulated ARF1 GTP hydrolysis, GDP FP detection; inhibition, % at 16.5 µM; actives 0.26% (n = 360,000);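 active = inhibition above a per-plate limit, mean inhibition of low control wells plus 3 SD, cut at about 25% in these data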;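 also: 0% = DMSO wells with enzyme and 100% = wells lacking Arfgap1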
# Target sequence (Q62848 1-136 limits assumed): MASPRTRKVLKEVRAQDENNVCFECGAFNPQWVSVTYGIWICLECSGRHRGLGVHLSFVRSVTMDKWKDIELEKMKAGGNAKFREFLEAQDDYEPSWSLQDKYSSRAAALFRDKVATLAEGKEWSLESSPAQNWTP
#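 System: truncated rat Arfgap1 GAP domain / Medium: HEPES-based buffer, pH 7.5 / Also added: N-terminally truncated human ARF1-GTP substrate / Incubation: enzyme reaction 120 min at 25 °C after 20 min preincubation / Measured by: FP of antibody-bound GDP Alexa 633 tracer, ex 620/em 688 nm / Replicates: singlicate, each compound tested once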
# FGF22 binding: shifts melting point of recombinant human FGF22; actives 1.5% (n = 340,000); activity (Tm shift, normalised), % at 9.99 µM; recombinant FGF22 thermal shift, SYPRO orange fluorescence; percent of sucrose octasulfate shift, DMSO zero; AID 651658; Q9HCT0;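 active = mean Tm shift, scaled 0 neutral to 100 positive control, at about 1.3% or above, every replicate too, limit read from the data; inconclusive = no clear call, values can overlap the other calls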
# Efflux pump inh: inhibitors of Candida antifungal efflux pumps expressed in yeast | AID 485275 | S. cerevisiae Candida pump triplex, Nile Red efflux | actives 0.44% (n = 330,000) | inhibition, % at 10 µM;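 active = plate passing quality check with inhibition over a set limit, or well fluorescence over plate mean plus 4 SD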;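 also: Nile Red retained in pooled yeast measured as flow cytometry median fluorescence; 0% = buffer negative control and 100% = Enniatin B positive control; higher means more Nile Red kept so more efflux inhibition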
# ASAP1 GAP inh: ASAP1 ArfGAP inhibition. Q9ULH1. ASAP1-stimulated ARF1 GTP hydrolysis, GDP FP detection. actives 0.19% (n = 360,000). inhibition, % at 16.5 µM; in the data active = inhibition above about 25%;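 also: 0% = vehicle with enzyme and substrate and 100% = no enzyme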
# Rtt109 HAT inh: C. albicans Rtt109 histone acetyltransferase inhibition; Q5AAJ8; purified Rtt109/Vps75, ThioGlo CoA-SH fluorescence, 4 h; inhibition, % at 34.9 µM; actives 0.16% (n = 330,000); AID 540336;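 active = inhibition of at least 50% in every replicate; inconclusive = best replicate reaches 50% inhibition but some replicates fall short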
# Target sequence (Q5AAJ8 whole entry, looked up): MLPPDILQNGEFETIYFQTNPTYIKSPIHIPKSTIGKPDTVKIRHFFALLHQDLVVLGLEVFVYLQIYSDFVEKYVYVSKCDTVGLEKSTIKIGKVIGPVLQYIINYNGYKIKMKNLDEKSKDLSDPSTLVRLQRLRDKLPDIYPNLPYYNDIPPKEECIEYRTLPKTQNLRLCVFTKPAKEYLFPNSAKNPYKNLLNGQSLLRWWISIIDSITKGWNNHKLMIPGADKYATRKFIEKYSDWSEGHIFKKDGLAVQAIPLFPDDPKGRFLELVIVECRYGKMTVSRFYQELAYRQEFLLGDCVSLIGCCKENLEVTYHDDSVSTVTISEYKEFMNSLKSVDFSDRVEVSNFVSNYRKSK
# ASAP1 GAP conf: ASAP1 inhibition confirmed. shares compounds with ASAP1 GAP inh. ASAP1-stimulated Arf1 GTPase, GDP fluorescence polarization. inhibition, % at 16.5 µM. actives 37% (n = 620);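 active = mean inhibition over triplicates exceeds the hit threshold derived for the earlier primary screening run, cut at about 25% in these data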
# Starred values were filed as active, the others as inactive; ? = inconclusive; nt = no result given.
SMILES,ARFGAP1 inh,FGF22 binding,Efflux pump inh,ASAP1 GAP inh,Rtt109 HAT inh,ASAP1 GAP conf
Cc1ccccc1N1CCN(C(=O)CN2C(=O)c3ccccc3C2=O)CC1,-8,nt,0,26*,-1,0
O=C(Nc1ccc(S(=O)(=O)Nc2ccccn2)cc1)c1cccc(Cl)c1,7,0,0,0,7,nt
Oc1oc(-c2ccccc2Br)nc1C=Nc1ccc(Br)cn1,8,0,0,51*,0,110*
COc1ccc(/C=N/NC(=O)Cn2c(Cc3ccc(OC)c(OC)c3)nc3ccccc32)cc1OC,-3,nt,0,31*,5,-1
COc1ccccc1Oc1cc(F)nc(N)n1,11,nt,0,26*,2,2
CC(=O)Nc1ccc(N2C(=O)CSC2c2c(F)cccc2Cl)cc1 (stereo unspecified),-12,nt,0,27*,5,-2
Oc1ccc(Br)cc1-c1cc(-c2ccccc2)n[nH]1,21,nt,0,12,4,nt
COc1ccc(-n2cnnc2SCC(=O)Nc2cc(S(=O)(=O)N3CCCCC3)ccc2C)cc1,11,nt,0,-8,8,nt
COc1ccc(C(=O)Nc2ccc3c(c2)C(=O)c2ccccc2C3=O)cc1OC,5,nt,0,27*,14,40*
CNC(=O)C(=O)Nc1ccc2c(c1)N(S(=O)(=O)c1cccs1)CCC2,2,0,0,29*,1,5
COc1ccc(S(=O)(=O)N2CCc3ccccc32)cc1C(=O)OCC(=O)c1c(N)n(C)c(=O)n(C)c1=O,11,0,0,26*,-3,4
O=C(C[C@H]1CC[C@H]2[C@@H](COC[C@@H](O)CN2C(=O)Cc2ccccc2)O1)NC1CCC1,nt,0,nt,nt,nt,nt
O=C(C[C@H]1CC[C@@H]2[C@H](COC[C@H](O)CN2Cc2cccc(Cl)c2)O1)N1CCCCC1,nt,0,nt,nt,nt,nt
Cc1cccc(CN2CCc3c([nH]c4ccccc34)C2CC(C)C)n1 (stereo unspecified),0,0,0,8,-28,nt
COC(=O)c1c(NC(=O)C(C)C)sc(C(=O)N2CCOCC2)c1C,-5,0,0,-7,8,nt
O=C(O)C1Nc2c(O)cccc2C2C=CCC12 (stereo unspecified),-3,0,0,26*,-4,20
C#CCOCCOCCOCCNc1nc(N2CCN(C(=O)CCCCCCCCCCNC(=O)[C@H](CO)n3cc(CCCCCN)nn3)CC2)nc(N2CCN(C(=O)CCCCCCCCCCNC(=O)[C@H](CCCN=C(N)N)n3cc(C[C@@H](C)CC)nn3)CC2)n1,nt,nt,0,nt,nt,nt
C[C@H](CO)N1C[C@H](C)[C@H](CN(C)S(=O)(=O)c2ccc(C#N)cc2)Oc2ncc(Br)cc2C1=O,nt,0,nt,nt,nt,nt
CCOC(=O)C1=C(C)OC2(O)c3ccccc3C(=O)C12O (stereo unspecified),17,0,0,47*,nt,17
CC(C)CN(C(=O)COc1cccc(-n2cnnn2)c1)C1CCS(=O)(=O)C1 (stereo unspecified),-2,0,0,-7,1,nt
O=C(O)c1cccc(NC(=O)c2cccc(S(=O)(=O)Nc3cccc([N+](=O)[O-])c3)c2)c1,6,nt,0,-4,0,nt
COc1cc(OC)cc(C(=O)N[C@H](C(=O)OCC(=O)c2c[nH]c3ccccc23)C(C)C)c1,16,0,0,28*,-3,13
CCOC(=O)C1C(=O)C=C(c2ccc(C)cc2)CC1c1ccccc1 (stereo unspecified),12,0,0,5,0,nt
O=C(c1n[nH]c(=O)c2ccccc12)N1CCN(S(=O)(=O)c2ccccc2Cl)CC1,-1,0,0,25*,3,1
CCN(C(=S)NCc1ccccc1)c1cccc2ccccc12,0,0,0,25*,3,2
SMILES,ARFGAP1 inh,FGF22 binding,Efflux pump inh,ASAP1 GAP inh,Rtt109 HAT inh,ASAP1 GAP conf
C[C@@H]1CC2=C(C(=O)OC(C)(C)O2)[C@H](c2ccc(Cl)cc2)O1,9,0,nt,26*,nt,-2
COc1cc(/C=C2/SC(N)=NC2=O)ccc1Oc1ccc([N+](=O)[O-])cc1[N+](=O)[O-],-4,nt,0,29*,-3,49*
COC(=O)c1ccc2nc(-c3ccc(Cl)cc3)c(Cc3ccccc3OC)n2c1,5,-1,nt,-14,nt,nt
CC(=O)Nc1ccc(C(=O)Nc2cccc(-c3cnc4ccccc4n3)c2)cc1,1,1,nt,40*,-6,80*
C[C@@H](C(=O)O)[C@H]1C[C@]1(C)[C@H](NC(=O)OCc1ccccc1)c1ccccc1,-3,0,0,26*,-1,0
COc1cc(/C=C2\SC(c3ccc(C)cc3)=NC2=O)cc(OC)c1O,9,0,0,25*,1,36*
COc1ccc(CCNC(=O)CCc2ccc(S(=O)(=O)NC(C)C)cc2)cc1OC,9,nt,0,8,-5,nt
Nc1ccc(Oc2cccc(Oc3ccc(N)cc3)c2)cc1,15,0,0,28*,1,16
COc1ccccc1C(CNC(=O)CN(C)S(=O)(=O)c1ccc(C)cc1)N1CCCC1 (stereo unspecified),0,0,0,-3,-2,nt
CCc1nc2c(OCc3ccc(OC(F)F)cc3)cccn2c1N(C)C(=O)c1cccs1,8,0,nt,14,nt,nt
Cc1ccc(NC(=O)C(c2ccccc2)N2CCN(CC(=O)NC3CC3)CC2)cc1Cl (stereo unspecified),5,0,0,-7,-11,nt
COc1cc(C)ccc1OCCOc1cc(C)ccc1Cl,12,nt,0,-4,-8,nt
CC1CCc2cccc3c2N1c1cc(C#N)c(C#N)cc1O3 (stereo unspecified),1,0,-1,27*,2,1
NC(=O)c1ccc[n+](CC(=O)c2ccc(Br)cc2)c1,-4,nt,0,-11,10,nt
Cc1ccc(/C=N/NC(=O)CCCOc2ccc(Cl)cc2Cl)cc1[N+](=O)[O-],22,nt,1,50*,4,37*
Cc1ccc(C2c3c(-c4ccccc4)n[nH]c3C(=O)N2c2ccccc2)cc1 (stereo unspecified),3,0,nt,-6,nt,nt
O=C1NC(=S)SC1=Cc1ccccc1Cl,-4,43,nt,11,2,nt
COc1cccc(NC(=O)C2(C)CCN2Cc2ccc(OC)c3ccccc23)c1 (stereo unspecified),24,0,nt,29*,nt,4
CC(C)=CCn1c2ccc(NC(=O)Nc3cccnc3)cc2c(=O)n1C,7,0,nt,25*,nt,6
Cc1nnc(SCC(=O)NNC(=O)c2ccco2)n1-c1ccccc1,-2,0,0,-1,0,nt
CN(Cc1cn(C)nc1-c1ccc(Oc2ccccc2)cc1)Cc1cnc2ccccn12,-6,0,0,-11,10,nt

# High-throughput results deposited in PubChem by several laboratories.
